Reference: ChEMBL document CHEMBL1275521, “Fluoroquinolone enhances the mutation frequency for meropenem-selected carbapenem resistance in Pseudomonas aeruginosa, but use of the high-potency drug doripenem inhibits mutant formation” (2008)
≈ marks a conversion by molar mass, not a printed value.

Experiments:
Pseudomonas aeruginosa [1] = assay: Antimicrobial activity against wild-type Pseudomonas aeruginosa GP61 after 18 hrs by agar dilution method; format: functional
How it was run: (§1)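 MICs by agar dilution following CLSI guidelines; plates incubated 18 h at 37°C.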

Pseudomonas aeruginosa [2] = assay: Antimicrobial activity against Pseudomonas aeruginosa GP62KT41 harboring oprD gene after 18 hrs by agar dilution method; format: functional
How it was run: (§2)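 Carbapenem-resistant mutants were isolated on carbapenem-containing AB3 agar after 10^6-fold dilution and broth culture, with or without ciprofloxacin or ofloxacin. Randomly picked colonies were checked for MIC by agar dilution following CLSI guidelines, with 18 h incubation at 37°C. PAO1KTL and PAO1KTS came from meropenem selection without fluoroquinolone.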

Pseudomonas aeruginosa [3] = assay: Antimicrobial activity against wild-type Pseudomonas aeruginosa GP62 after 18 hrs by agar dilution method; format: functional; how it was run: as §1
Pseudomonas aeruginosa [4] = assay: Antimicrobial activity against Pseudomonas aeruginosa GP37KT31 harboring oprD gene after 18 hrs by agar dilution method; format: functional; how it was run: as §2
Pseudomonas aeruginosa [5] = assay: Antimicrobial activity against wild-type Pseudomonas aeruginosa GP37 after 18 hrs by agar dilution method; format: functional; how it was run: as §1
Pseudomonas aeruginosa [6] = assay: Antimicrobial activity against Pseudomonas aeruginosa GP20KT21 harboring oprD gene after 18 hrs by agar dilution method; format: functional; how it was run: as §2
Pseudomonas aeruginosa [7] = assay: Antimicrobial activity against wild-type Pseudomonas aeruginosa GP20 after 18 hrs by agar dilution method; format: functional; how it was run: as §1
Pseudomonas aeruginosa [8] = assay: Antimicrobial activity against Pseudomonas aeruginosa GP4KT111 harboring oprD,mexAB-oprM gene after 18 hrs by agar dilution method; format: functional
Pseudomonas aeruginosa [9] = assay: Antimicrobial activity against wild-type Pseudomonas aeruginosa GP4 after 18 hrs by agar dilution method; format: functional; how it was run: as §1
Pseudomonas aeruginosa [10] = assay: Antimicrobial activity against Pseudomonas aeruginosa PAO1 SO20 harboring mexAB-oprM gene after 18 hrs by agar dilution method; format: functional
Pseudomonas aeruginosa [11] = assay: Antimicrobial activity against Pseudomonas aeruginosa PAO1 IPM46 harboring oprD gene after 18 hrs by agar dilution method; format: functional
Pseudomonas aeruginosa [12] = assay: Antimicrobial activity against Pseudomonas aeruginosa PAO1 KTS harboring mexAB-oprM gene after 18 hrs by agar dilution method; format: functional; how it was run: as §2
Pseudomonas aeruginosa [13] = assay: Antimicrobial activity against Pseudomonas aeruginosa PAO1 KTL1 harboring oprD, mexAB-oprM gene after 18 hrs by agar dilution method; format: functional
Pseudomonas aeruginosa [14] = assay: Antimicrobial activity against Pseudomonas aeruginosa PAO1 after 18 hrs by agar dilution method; format: functional; how it was run: as §1
Pseudomonas aeruginosa [15] = assay: Antimicrobial activity against Pseudomonas aeruginosa PAO1 KTL harboring oprD gene after 18 hrs by agar dilution method; format: functional; how it was run: as §2
Pseudomonas aeruginosa [16] = assay: Antimicrobial activity against Pseudomonas aeruginosa GP61KT51 harboring oprD,mexAB-oprM gene after 18 hrs by agar dilution method; format: functional
Pseudomonas aeruginosa [17] = assay: Antimicrobial activity against Pseudomonas aeruginosa GP4KT11 harboring oprD gene after 18 hrs by agar dilution method; settings: GP4KT11, 18 h
Pseudomonas aeruginosa [18] = assay: Antimicrobial activity against Pseudomonas aeruginosa GP4KT111 harboring oprD gene after 18 hrs by agar dilution method; format: functional; settings: GP4KT11

| Molecule | MIC (Pseudomonas aeruginosa [1]; GP61, 18 h) [µg/mL] | MIC (Pseudomonas aeruginosa [2]; GP62KT41, 18 h) [µg/mL] | MIC (Pseudomonas aeruginosa [3]; GP62, 18 h) [µg/mL] | MIC (Pseudomonas aeruginosa [4]; GP37KT31, 18 h) [µg/mL] | MIC (Pseudomonas aeruginosa [5]; GP37, 18 h) [µg/mL] | MIC (Pseudomonas aeruginosa [6]; GP20KT21, 18 h) [µg/mL] | MIC (Pseudomonas aeruginosa [7]; GP20, 18 h) [µg/mL] | MIC (Pseudomonas aeruginosa [8]; GP4KT111, 18 h) [µg/mL] | MIC (Pseudomonas aeruginosa [9]; GP4, 18 h) [µg/mL] | MIC (Pseudomonas aeruginosa [10]; PAO1 SO20, 18 h) [µg/mL] | MIC (Pseudomonas aeruginosa [11]; PAO1 IPM46, 18 h) [µg/mL] | MIC (Pseudomonas aeruginosa [12]) [µg/mL] | MIC (Pseudomonas aeruginosa [13]; PAO1 KTL1, 18 h) [µg/mL] | MIC (Pseudomonas aeruginosa [14]; PAO1, 18 h) [µg/mL] | MIC (Pseudomonas aeruginosa [15]) [µg/mL] | MIC (Pseudomonas aeruginosa [16]; GP61KT51, 18 h) [µg/mL] | MIC (Pseudomonas aeruginosa [17]) [µg/mL] | other results |
| --- | --- | --- | --- | --- | --- | --- | --- | --- | --- | --- | --- | --- | --- | --- | --- | --- | --- | --- |
| CC(C)(O/N=C(\C(=O)N[C@@H]1C(=O)N2C(C(=O)[O-])=C(C[n+]3ccccc3)CS[C@H]12)c1csc(N)n1)C(=O)O [CEFTAZIDIME] | 3.1 (≈ 5.67 µM) | 1.6 (≈ 2.93 µM) | 1.6 (≈ 2.93 µM) | 1.6 (≈ 2.93 µM) | 1.6 (≈ 2.93 µM) | 1.6 (≈ 2.93 µM) | 1.6 (≈ 2.93 µM) | 6.3 (≈ 11.5 µM) | 1.6 (≈ 2.93 µM) | 6.3 (≈ 11.5 µM) | 1.6 (≈ 2.93 µM) | 6.3 (≈ 11.5 µM) | 6.3 (≈ 11.5 µM) | 1.6 (≈ 2.93 µM) | 1.6 (≈ 2.93 µM) | 12.5 (≈ 22.9 µM) | 1.6 (≈ 2.93 µM) | – |
| C[C@@H](O)[C@H]1C(=O)N2C(C(=O)O)=C(SCCNC=N)C[C@H]12 [IMIPENEM ANHYDROUS] | 6.3 (≈ 21 µM) | 12.5 (≈ 41.8 µM) | 0.8 (≈ 2.67 µM) | 12.5 (≈ 41.8 µM) | 0.8 (≈ 2.67 µM) | 12.5 (≈ 41.8 µM) | 0.8 (≈ 2.67 µM) | 12.5 (≈ 41.8 µM) | 0.8 (≈ 2.67 µM) | 0.8 (≈ 2.67 µM) | 12.5 (≈ 41.8 µM) | 0.8 (≈ 2.67 µM) | 12.5 (≈ 41.8 µM) | 0.8 (≈ 2.67 µM) | 12.5 (≈ 41.8 µM) | 6.3 (≈ 21 µM) | 12.5 (≈ 41.8 µM) | – |
| CC1COc2c(N3CCN(C)CC3)c(F)cc3c(=O)c(C(=O)O)cn1c23 (stereo unspecified) [OFLOXACIN] | 1.6 (≈ 4.43 µM) | 1.6 (≈ 4.43 µM) | 1.6 (≈ 4.43 µM) | 1.6 (≈ 4.43 µM) | 1.6 (≈ 4.43 µM) | 1.6 (≈ 4.43 µM) | 1.6 (≈ 4.43 µM) | 6.3 (≈ 17.4 µM) | 1.6 (≈ 4.43 µM) | 3.1 (≈ 8.58 µM) | 0.8 (≈ 2.21 µM) | 3.1 (≈ 8.58 µM) | 3.1 (≈ 8.58 µM) | 0.8 (≈ 2.21 µM) | 0.8 (≈ 2.21 µM) | 6.3 (≈ 17.4 µM) | 1.6 (≈ 4.43 µM) | – |
| CCN1CCN(C(=O)N[C@@H](C(=O)N[C@@H]2C(=O)N3[C@@H]2SC(C)(C)[C@@H]3C(=O)O)c2ccccc2)C(=O)C1=O [PIPERACILLIN] | 3.1 (≈ 5.99 µM) | 100 (≈ 193 µM) | 100 (≈ 193 µM) | 100 (≈ 193 µM) | 100 (≈ 193 µM) | 100 (≈ 193 µM) | 100 (≈ 193 µM) | 200 (≈ 386 µM) | 100 (≈ 193 µM) | 12.5 (≈ 24.2 µM) | 3.1 (≈ 5.99 µM) | 12.5 (≈ 24.2 µM) | 12.5 (≈ 24.2 µM) | 3.1 (≈ 5.99 µM) | 3.1 (≈ 5.99 µM) | 12.5 (≈ 24.2 µM) | 100 (≈ 193 µM) | – |
| C[C@@H](O)[C@H]1C(=O)N2C(C(=O)O)=C(S[C@@H]3CN[C@H](CNS(N)(=O)=O)C3)[C@H](C)[C@H]12 [DORIPENEM] | 0.8 (≈ 1.9 µM) | 0.8 (≈ 1.9 µM) | 0.1 (≈ 0.238 µM) | 1.6 (≈ 3.8 µM) | 0.2 (≈ 0.476 µM) | 1.6 (≈ 3.8 µM) | 0.2 (≈ 0.476 µM) | 3.1 (≈ 7.37 µM) | 0.2 (≈ 0.476 µM) | 0.4 (≈ 0.951 µM) | 0.8 (≈ 1.9 µM) | 0.4 (≈ 0.951 µM) | 1.6 (≈ 3.8 µM) | 0.2 (≈ 0.476 µM) | 0.8 (≈ 1.9 µM) | 1.6 (≈ 3.8 µM) | 1.6 (≈ 3.8 µM) | – |
| O=C(O)c1cn(C2CC2)c2cc(N3CCNCC3)c(F)cc2c1=O [CIPROFLOXACIN] | 0.2 (≈ 0.604 µM) | 0.2 (≈ 0.604 µM) | 0.2 (≈ 0.604 µM) | 0.2 (≈ 0.604 µM) | 0.2 (≈ 0.604 µM) | 0.2 (≈ 0.604 µM) | 0.2 (≈ 0.604 µM) | 0.8 (≈ 2.41 µM) | 0.2 (≈ 0.604 µM) | 0.8 (≈ 2.41 µM) | 0.2 (≈ 0.604 µM) | 0.8 (≈ 2.41 µM) | 0.8 (≈ 2.41 µM) | 0.2 (≈ 0.604 µM) | 0.2 (≈ 0.604 µM) | 0.8 (≈ 2.41 µM) | 0.2 (≈ 0.604 µM) | – |
| GENTAMICIN | – | – | – | – | – | – | – | – | – | – | – | 1.6 | – | – | 1.6 | – | – | MIC (Pseudomonas aeruginosa [1]): 1.6 µg/mL; MIC (Pseudomonas aeruginosa [2]): 1.6 µg/mL; MIC (Pseudomonas aeruginosa [3]): 1.6 µg/mL; MIC (Pseudomonas aeruginosa [4]): 100 µg/mL; MIC (Pseudomonas aeruginosa [5]): 100 µg/mL; MIC (Pseudomonas aeruginosa [6]): 3.1 µg/mL; MIC (Pseudomonas aeruginosa [7]): 3.1 µg/mL; MIC (Pseudomonas aeruginosa [8]): 100 µg/mL; MIC (Pseudomonas aeruginosa [18]): 100 µg/mL; MIC (Pseudomonas aeruginosa [9]): 100 µg/mL; MIC (Pseudomonas aeruginosa [10]): 1.6 µg/mL; MIC (Pseudomonas aeruginosa [11]): 1.6 µg/mL; MIC (Pseudomonas aeruginosa [13]): 1.6 µg/mL; MIC (Pseudomonas aeruginosa [14]): 1.6 µg/mL; MIC (Pseudomonas aeruginosa [16]): 1.6 µg/mL |
| C[C@@H](O)[C@H]1C(=O)N2C(C(=O)O)=C(S[C@@H]3CN[C@H](C(=O)N(C)C)C3)[C@H](C)[C@H]12 [MEROPENEM] | 1.6 (≈ 4.17 µM) | 3.1 (≈ 8.08 µM) | 0.2 (≈ 0.522 µM) | 3.1 (≈ 8.08 µM) | 0.2 (≈ 0.522 µM) | 3.1 (≈ 8.08 µM) | 0.2 (≈ 0.522 µM) | 12.5 (≈ 32.6 µM) | 0.2 (≈ 0.522 µM) | 1.6 (≈ 4.17 µM) | 1.6 (≈ 4.17 µM) | 1.6 (≈ 4.17 µM) | 6.3 (≈ 16.4 µM) | 0.2 (≈ 0.522 µM) | 1.6 (≈ 4.17 µM) | 6.3 (≈ 16.4 µM) | 3.1 (≈ 8.08 µM) | – |
